Activity calls are given as the source filed them. No cut-off for these calls is given here.
Columns and labels:
[1] = molecular target: T1, NAD-dependent protein deacetylase sirtuin-1 (Homo sapiens) (UniProt Q96EB6); assay: Activation of flag-tagged SIRT1 (unknown origin) expressed in HEK293 cells after 12 hrs by SIRT1-p53 luciferase reporter gene based assay; type: cell-based
T1 sequence (whole entry): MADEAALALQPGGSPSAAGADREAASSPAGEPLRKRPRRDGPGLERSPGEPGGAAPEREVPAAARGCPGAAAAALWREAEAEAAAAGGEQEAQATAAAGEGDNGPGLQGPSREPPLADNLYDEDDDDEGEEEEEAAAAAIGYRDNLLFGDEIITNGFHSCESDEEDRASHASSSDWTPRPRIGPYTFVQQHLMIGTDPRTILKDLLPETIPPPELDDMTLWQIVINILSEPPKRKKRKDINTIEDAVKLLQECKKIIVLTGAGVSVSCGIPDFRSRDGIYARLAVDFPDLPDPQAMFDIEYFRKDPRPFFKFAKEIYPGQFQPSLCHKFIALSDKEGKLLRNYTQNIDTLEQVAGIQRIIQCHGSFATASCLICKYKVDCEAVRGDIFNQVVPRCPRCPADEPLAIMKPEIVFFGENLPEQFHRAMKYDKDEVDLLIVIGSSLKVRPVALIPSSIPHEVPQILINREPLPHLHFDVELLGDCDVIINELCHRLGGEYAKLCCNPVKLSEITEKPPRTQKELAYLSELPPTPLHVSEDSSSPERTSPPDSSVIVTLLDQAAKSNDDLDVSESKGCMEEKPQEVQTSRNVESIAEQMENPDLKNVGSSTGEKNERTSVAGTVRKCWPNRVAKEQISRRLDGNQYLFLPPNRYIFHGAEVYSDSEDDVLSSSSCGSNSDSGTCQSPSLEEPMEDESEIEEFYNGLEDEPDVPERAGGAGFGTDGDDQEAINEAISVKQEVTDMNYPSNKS

[2] = molecular target: T1, NAD-dependent protein deacetylase sirtuin-1 (Homo sapiens); assay: Activation of SIRT1 (unknown origin) at 10 to 20 ug/mL using Fluor de Lys-SIRT1 peptide by in vitro enzyme-based SIRT1-NAD/NADH assay
Summary of the method: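 SIRT1 enzyme at 0.02 U/μL in Tris-HCl pH 8.0 buffer with BSA, MgCl2, KCl and NaCl, preincubated with compound for 5 min at room temperature. Reaction started with 500 μM NAD+ and 100 μM Fluor de Lys-SIRT1 substrate (stock solution), run 1 h at room temperature. Quenched with Developer II plus 2 mM nicotinamide for 30 min, then fluorescence read at ex 360/em 450 nm. DMSO and no-enzyme controls.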

[3] = molecular target: T1, NAD-dependent protein deacetylase sirtuin-1 (Homo sapiens); assay: Activation of flag-tagged SIRT1 (unknown origin) expressed in HEK293 cells at 2.5 to 5 ug/mL after 12 hrs by SIRT1-p53 luciferase reporter gene based assay; type: cell-based
[4] = molecular target: T1, NAD-dependent protein deacetylase sirtuin-1 (Homo sapiens); assay: Activation of SIRT1 (unknown origin) expressed in HEK293 cells assessed as increase in NAD+/NADH ratio at 2.5 to 5 ug/mL after 12 hrs; type: cell-based
Summary of the method: (§1)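 HEK293 cells grown in DMEM with 10% FBS at 37 °C, 5% CO2, and treated with compound for 12 h. NAD+/NADH ratio measured in whole-cell extracts with a red-fluorescence NAD/NADH quantitation kit.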

HEK293 = assay: Toxicity against HEK293 cells at 10 to 20 ug/ml; type: cell-based; conditions: human
[5] = molecular target: T1, NAD-dependent protein deacetylase sirtuin-1 (Homo sapiens); assay: Activation of flag-tagged SIRT1 (unknown origin) expressed in HEK293 cells at 10 to 20 ug/mL after 12 hrs by SIRT1-p53 luciferase reporter gene based assay; type: cell-based
[6] = molecular target: T1, NAD-dependent protein deacetylase sirtuin-1 (Homo sapiens); assay: Activation of SIRT1 (unknown origin) expressed in HEK293 cells assessed as increase in NAD+/NADH ratio at 10 to 20 ug/mL after 12 hrs; type: cell-based; summary of the method: as §1

Row | SMILES | Activity [1] | Activity [2] | Activity [3] | Activity [4] | Activity (HEK293) | Activity [5] | Activity [6]
1 | CC(C)=CCC[C@@](C)(O)[C@H]1CC[C@]2(C)[C@@H]1[C@H](O)C[C@@H]1[C@@]3(C)CC[C@H](O[C@@H]4O[C@H](CO)[C@@H](O)[C@H](O)[C@H]4O[C@@H]4O[C@H](CO)[C@@H](O)[C@H](O)[C@H]4O)C(C)(C)[C@@H]3CC[C@]12C | Dose-dependent effect |  |  |  |  |  | 
2 | CC(C)=CCC[C@](C)(O)[C@H]1CC[C@]2(C)[C@@H]1[C@H](O)C[C@@H]1[C@@]3(C)CC[C@H](O[C@@H]4O[C@H](CO)[C@@H](O)[C@H](O)[C@H]4O[C@@H]4O[C@H](CO)[C@@H](O)[C@H](O)[C@H]4O)C(C)(C)[C@@H]3CC[C@]12C | Active | Dose-dependent effect | Active | Active | Toxic |  | 
3 | CC(C)=CC/C=C(\C)[C@H]1CC[C@]2(C)[C@@H]1[C@H](O)C[C@@H]1[C@@]3(C)CC[C@H](O)C(C)(C)[C@@H]3[C@@H](O)C[C@]12C |  | Dose-dependent effect | Active | Active | Toxic |  | 
4 | CC(C)=CCC[C@](C)(O)[C@H]1CC[C@]2(C)[C@@H]1C(=O)C[C@@H]1[C@@]3(C)CCC(=O)C(C)(C)[C@@H]3[C@@H](O)C[C@]12C |  | Dose-dependent effect |  |  |  | Active | Active
5 | CC(C)(O)/C=C/C[C@](C)(O)[C@H]1CC[C@]2(C)[C@@H]1C(=O)C[C@@H]1[C@@]3(C)CCC(=O)C(C)(C)[C@@H]3[C@@H](O)C[C@]12C |  | Dose-dependent effect |  |  |  | Active | Active

Reference: ChEMBL document CHEMBL3352070, “Dammarane triterpenes as potential SIRT1 activators from the leaves of Panax ginseng” (J Nat Prod, 2014)
